From ChEMBL document CHEMBL1132987, “Phosphorylated morpholine acetal human neurokinin-1 receptor antagonists as water-soluble prodrugs” (J Med Chem, 2000)

Key:
[1] = tested on: Mustela putorius furo; experiment: (§1) Dose-dependent reduction in cisplatin-induced vomiting in ferrets at 1.0 mg/kg iv dose; type: functional
Procedure, shortened: (§2)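 Ferrets were pretreated intravenously at 0.1, 0.3 or 1.0 mg/kg, then given cisplatin at 10 mg/kg iv. Retches and vomits were counted over a 4 h observation period and reported as mean counts, with n = 4 per group. Vehicle-pretreated controls (n = 4-6) were run alongside.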

[2] = tested on: Mustela putorius furo; experiment: (§3) Dose dependent reduction in cisplatin-induced retching in ferrets at 0.3 mg/kg iv dose; type: functional; procedure, shortened: as §2
[3] = tested on: Mustela putorius furo; experiment: inhibitory dose was determined after intravenous administration of the compound.; type: functional
[4] = tested on: Mustela putorius furo; experiment: (§4) Dose-dependent reduction in cisplatin-induced vomiting in ferrets at 0.1 mg/kg iv dose; type: functional; procedure, shortened: as §2
[5] = tested on: Cavia porcellus; experiment: Inhibitory dose (ID50) was determined after intravenous administration followed by resiniferatoxin (RTX) challenge 1 hour before; type: functional; conditions: read-out: ID50 (the source's name)
Procedure, shortened: (§5)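 Guinea pigs received the compound orally or intravenously at either 1 h or 24 h before a systemic resiniferatoxin challenge, each line matching its own route and interval. The challenge induces SP-mediated systemic vascular leakage. ID50 (mg/kg) was derived from dose-response data using 2-11 animals per data point.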

[6] = tested on: Cavia porcellus; experiment: Inhibitory dose (ID50) was determined after oral administration followed by resiniferatoxin (RTX) challenge 24 hour before; type: functional; conditions: read-out: ID50 (the source's name); procedure, shortened: as §5
[7] = tested on: Cavia porcellus; experiment: Inhibitory dose (ID50) was determined after oral administration followed by resiniferatoxin (RTX) challenge 1 hour; type: functional; conditions: read-out: ID50 (the source's name); procedure, shortened: as §5
[8] = tested on: Mustela putorius furo; experiment: (§6) Dose dependent reduction in cisplatin-induced retching in ferrets at 0.1 mg/kg iv dose; type: functional; procedure, shortened: as §2
[9] = tested on: Mustela putorius furo; experiment: (§7) Dose-dependent reduction in cisplatin-induced vomiting in ferrets at 0.3 mg/kg iv dose; type: functional; procedure, shortened: as §2
[10] = tested on: Mustela putorius furo; experiment: (§8) Dose dependent reduction in cisplatin-induced retching in ferrets at 1.0 mg/kg iv dose; type: functional; procedure, shortened: as §2
[11] = tested on: Mustela putorius furo; experiment: as §8; type: functional; remark: listed apart in the source
[12] = tested on: Cavia porcellus; experiment: Dose (ID50) for inhibition of SP-mediated vascular leakage was determined after intravenous administration followed by resiniferatoxin (RTX) challenge 24 hour before; type: functional; conditions: read-out: ID50 (the source's name)
[13] = Area under curve (AUC) was determined after intravenous administration in rat at a dose of 5 mg/kg; type: ADME, organism-based; set-up: dose 5 mg/kg, route intravenous; conditions: in vivo
Procedure, shortened: (§9)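 The parent antagonist was given intravenously to rats (0.2, 2 and 5 mg/kg) or dogs. AUC of the parent was taken from plasma concentration–time data, and values are averages. Plasma levels were measured by HPLC-MS/MS.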

[14] = tested on: Mustela putorius furo; experiment: as §7; type: functional; remark: listed apart in the source
[15] = Area under curve was determined after intravenous administration of compound as Bis(N-methyl-D-glucamine) salt in rat at a dose 1 mg/kg; type: ADME, organism-based; set-up: dose 1 mg/kg, route intravenous; conditions: in vivo
Procedure, shortened: (§10)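 The phosphate prodrug, as its bis(N-methyl-D-glucamine) salt, was dosed intravenously to rats (1, 8, 25 mg/kg) and dogs (0.5, 2, 32 mg/kg). The reported AUC is of the released parent antagonist in plasma, given as an average. Plasma prodrug and parent were followed by HPLC-MS/MS.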

[16] = Area under curve (AUC) was determined after intravenous administration in dog at a dose of 2 mg/kg; type: ADME, organism-based, Canis lupus familiaris; set-up: dose 2 mg/kg, route intravenous; conditions: in vivo; procedure, shortened: as §9
[17] = tested on: Mustela putorius furo; experiment: as §3; type: functional; remark: listed apart in the source
[18] = Area under curve was determined after intravenous administration of compound as Bis(N-methyl-D-glucamine) salt in rat at a dose 8 mg/kg; type: ADME, organism-based; set-up: dose 8 mg/kg, route intravenous; conditions: in vivo; procedure, shortened: as §10
[19] = tested on: Mustela putorius furo; experiment: as §1; type: functional; remark: listed apart in the source
[20] = Area under curve (AUC) was determined after intravenous administration in rat at a dose of 2 mg/kg; type: ADME, organism-based; set-up: dose 2 mg/kg, route intravenous; conditions: in vivo; procedure, shortened: as §9
[21] = Area under curve (AUC) was determined after intravenous administration of compound as Bis(N-methyl-D-glucamine) salt in dog at a dose of 2 mg/Kg; type: ADME, organism-based, Canis lupus familiaris; conditions: in vivo; procedure, shortened: as §10
[22] = Area under curve (AUC) was determined after intravenous administration of compound as Bis(N-methyl-D-glucamine) salt in dog at a dose of 32 mg/Kg; type: ADME, organism-based, Canis lupus familiaris; conditions: in vivo; procedure, shortened: as §10
[23] = tested on: Cavia porcellus; experiment: Dose (ID50) for inhibition of SP-mediated vascular leakage was determined after intravenous administration followed by resiniferatoxin (RTX) challenge 1 hour before; type: functional; conditions: read-out: ID50 (the source's name); procedure, shortened: as §5
[24] = Area under curve (AUC) was determined after intravenous administration of compound as Bis(N-methyl-D-glucamine) salt in dog at a dose of 0.5 mg/Kg; type: ADME, organism-based, Canis lupus familiaris; conditions: in vivo; procedure, shortened: as §10
[25] = tested on: Cavia porcellus; experiment: Dose (ID50) for inhibition of SP-mediated vascular leakage was determined after oral administration followed by resiniferatoxin (RTX) challenge 1 hour; type: functional; conditions: read-out: ID50 (the source's name); procedure, shortened: as §5
[26] = Area under curve (AUC) was determined after intravenous administration in dog at a dose of 0.5 mg/kg; type: ADME, organism-based, Canis lupus familiaris; set-up: dose 0.5 mg/kg, route intravenous; conditions: in vivo; procedure, shortened: as §9
[27] = tested on: Mustela putorius furo; experiment: as §4; type: functional; remark: listed apart in the source
[28] = Area under curve (AUC) was determined after intravenous administration of compound as Bis(N-methyl-D-glucamine) salt in rat at a dose 25 mg/Kg; type: ADME, organism-based; conditions: in vivo; procedure, shortened: as §10
[29] = tested on: Mustela putorius furo; experiment: as §6; type: functional; remark: listed apart in the source

## CNC[C@H](O)[C@@H](O)[C@H](O)[C@H](O)CO.C[C@@H](O[C@H]1OCCN(Cc2nc(O)n(P(=O)(O)O)n2)[C@H]1c1ccc(F)cc1)c1cc(C(F)(F)F)cc(C(F)(F)F)c1
[1]
  Incidence_count: 1
[2]
  Incidence_count: 26
[3]
  ID90: 0.8 mg/kg
[4]
  Incidence_count: 16
[5]
  ED50: 0.006 mg/kg
[6]
  ED50: 0.9 mg/kg
[7]
  ED50: 0.016 mg/kg
[8]
  Incidence_count: 115
[9]
  Incidence_count: 4
[10]
  Incidence_count: 2

## C[C@@H](O[C@H]1OCCN(Cc2n[nH]c(=O)[nH]2)[C@H]1c1ccc(F)cc1)c1cc(C(F)(F)F)cc(C(F)(F)F)c1 [APREPITANT]
[11]
  Incidence_count: 0
[12]
  ED50: 0.5 mg/kg
[13]
  AUC: 6400 ng·h/mL
[14]
  Incidence_count: 1
[3]
  ID90: 0.3 mg/kg
[15]
  AUC: 570 ng·h/mL
[16]
  AUC: 38000 ng·h/mL
[17]
  Incidence_count: 5
[18]
  AUC: 6300 ng·h/mL
[19]
  Incidence_count: 0
[20]
  AUC: 2700 ng·h/mL
[21]
  AUC: 8900 ng·h/mL
[22]
  AUC: 370000 ng·h/mL
[23]
  ED50: 0.002 mg/kg
[24]
  AUC: 1100 ng·h/mL
[25]
  ED50: 0.012 mg/kg
[26]
  AUC: 3800 ng·h/mL
[27]
  Incidence_count: 13
[28]
  AUC: 22000 ng·h/mL
[29]
  Incidence_count: 90
